In the library only some 2.7% were active in any assay of this set; here they are far more common.
sdo1 growth: restores growth of sdo1-depleted yeast | S. cerevisiae sdo1-depleted JHY4D growth rescue, OD600 30 h; stronger effect = higher value; pdr5 snq2 efflux-pump mutant strain | z-score at 10 µM | 0.21% of 140,000 active;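 active means z-score above 3 at both the 24 hr and the 30 hr optical density reads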
BB579 growth dn: yeast BB579 growth reduction in restrictive medium; AID 804; 0.51% of 140,000 active; S. cerevisiae BB579 growth, OD615, 48 h; inhibition, % at 10 µM;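 active means inhibition above a set limit, 3 SD over the mean compound inhibition, cut at about 44% in these data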
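Test system: DeaD yeast strain BB579 / Buffer or medium: restrictive glucose-based CSMM-D medium / Doses: single 10 µM dose / Schedule: 4 h cell preincubation, 48 h compound exposure, 30 °C humidified / Technique: culture absorbance at 615 nm / Controls: amphotericin B positive control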
RAM network inh: yeast RAM network inhibition. S. cerevisiae dse1pr::URA3 reporter, 5-FOA growth OD615, 2 d; analog-sensitive cbk1-as2 kinase mutant strain. inhibition, % at 50 µM. 1.8% of 190,000 active;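 active means inhibition above a set limit, 3 SD over mean compound inhibition, cut at about 8.4% in these data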;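 further: inhibition rescues growth on 5-FOA so higher OD means more RAM inhibition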
Yeast life ext: extends the lifespan of yeast. inhibition of the nicotinamide effect, % at 10 µM. S. cerevisiae growth with nicotinamide, OD615; deaD strain in restrictive glucose medium. 0.68% of 130,000 active;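 active means inhibition above a set limit, placed 3 SD over the median of all compounds, cut at about 26% in these data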
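Buffer or medium: CSMM-D glucose medium, restrictive; test system: modified budding yeast, DeaD strain; compound: single dose 10 µM compound, 0.25% DMSO; schedule: culture preincubation 4 h, compound exposure 48 h, both 30 °C; detection: optical density (absorbance) at 615 nm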
A number is an active result; - = inactive; . = no result given.

SMILES	sdo1 growth	BB579 growth dn	RAM network inh	Yeast life ext
COC(=O)c1ccc(CSc2nc3ccccc3c(=O)n2CC(C)C)o1	-	-	9.1	-
COc1ccc2cc(CN(CC3COCCO3)S(=O)(=O)c3ccc(Cl)cc3)c(=O)[nH]c2c1 (stereo not drawn)	-	-	-	-
O=C1C(Oc2ccccc2)C(c2cccs2)N1Cc1ccc2c(c1)OCO2 (stereo not drawn)	-	-	-	-
O=S(=O)(Nc1cccc2c1CCCC2)c1ccc(Cl)cc1	-	-	9.2	-
N#Cc1nc(-c2ccco2)oc1N1CCC(Cc2ccccc2)CC1	-	-	9.7	-
O=c1c2ccccc2nc(SCc2ccccc2Cl)n1Cc1ccccc1	-	-	8.9	-
COc1ccc(NC(=O)c2cc(-c3cccc(OC)c3)on2)cc1	.	.	-	.
CCC(C(=O)OCC(=O)Nc1cccc(C(C)=O)c1)c1ccccc1 (stereo not drawn)	.	.	-	.
O=C(Cn1cc(C(=O)c2ccco2)c2ccccc21)Nc1ccccc1	-	-	-	-
CN(C)C(=O)CSc1nc(SCC(=O)N(C)C)n(-c2ccccc2)n1	-	-	-	-
O=C(CSc1nc2cc(Cl)ccc2s1)c1cc2ccccc2o1	-	-	9.4	-
Cc1c(NC(=O)C(=O)/C=C(\O)c2ccc(Cl)cc2)c(=O)n(-c2ccccc2)n1C	-	-	-	79
CCn1c(=S)sc2c(=O)n(-c3ccccc3)c(SC)nc21	-	-	-	-
CCOC1(c2ccccc2)OC(=O)c2ccccc21 (stereo not drawn)	-	-	-	-
COc1ccccc1-c1nnc(SCCN2CCOCC2)n1-c1ccc(C)cc1	-	-	-	-
CCOC(=O)c1c(C)c(C(=O)N2CCCCCC2)c(C)n1CC	-	-	-	-
O=C(/C=C/c1ccc(O)cc1)c1ccc(O)cc1O	-	-	-	-
Cc1ccccc1-c1nc2cc(Cl)ccc2o1	-	-	-	-
O=C(O)C1CCN(c2ncccn2)CC1	-	-	-	-
N#Cc1c[nH]n2c(=O)c3c(nc12)CCCC3	-	-	-	-
O=C(Cc1ccccc1)NCCc1cn2ccsc2n1	-	49	-	-
COc1ccc(Cn2c(-c3ccc(OC)cc3)nc3c(c(=O)c4ccccc4n3C)c2=O)cc1	-	-	-	-
COc1ccc(C(NC(=O)c2cccc(F)c2)c2ccccc2)cc1 (stereo not drawn)	-	-	-	-
O=C(/C(=N\Nc1ccccc1)Sc1nnnn1-c1ccccc1)c1ccccc1	-	-	-	30.4
c1ccc(-c2nc(CSc3nnc(-c4cccs4)o3)cs2)cc1	-	-	9.9	-
SMILES	sdo1 growth	BB579 growth dn	RAM network inh	Yeast life ext
C=CCSC1=N/C(=C\c2sccc2C)C(=O)S1	-	-	9.4	-
C=CCNC(=O)c1oc2ccc(S(=O)(=O)N(CC)CC)cc2c1C	-	-	-	-
CC(C)(C)C(=O)Cn1c(=N)n(Cc2ccccc2)c2ccccc21	-	-	-	32
O=C(CCNS(=O)(=O)c1cccs1)N1CCCCCC1	-	-	-	-
CC1=NNC(=O)/C1=C\c1cn(-c2ccccc2)nc1-c1cccs1	-	96	-	-
Cc1cc(OCc2ccc(C(=O)NN=C3CCCC3)cc2)ccc1Cl	-	97	-	-
COc1ccc(NC(=S)NCc2ccccn2)cc1OC	.	.	-	.
O=C(CC(O)(c1ccccc1)C(F)(F)C(F)F)c1cccs1 (stereo not drawn)	-	-	-	-
O=C(Nc1ccc(Br)c2cccnc12)c1ccc(Cn2cc(Cl)cn2)o1	-	-	11	-
Cc1cc(C2C(C#N)=C(N)Oc3n[nH]c(C)c32)c(C)s1 (stereo not drawn)	-	-	-	71.1
Clc1ccc2[nH]c3c(c2c1)CCc1cn[nH]c1-3	-	100	-	-
CCOc1[nH]n(-c2ccccc2)c(=O)c1C=Nc1ccc(OC)cc1	.	.	9.0	.
Cn1c(=O)c2c(nc(Br)n2CC(=O)c2cccs2)n(C)c1=O	-	-	-	36
Cc1ccccc1N/C(SCc1cccc(Br)c1)=C(/C#N)C(N)=O	-	-	-	-
CN1CCN(CC(=O)Nc2ccc(Cl)cc2Cl)CC1	-	-	-	40.0

Screening data (PubChem)
